Measurements: ChEMBL document CHEMBL3227997, “Nucleosides. 110. Synthesis and antiherpes virus activity of some 2'-fluoro-2'-deoxyarabinofuranosylpyrimidine nucleosides” (J Med Chem, 1979)
Values after ≈ are worked out from the molar mass of the structure shown.

Columns and labels:
Human alphaherpesvirus 1 [1] = experiment: Antiviral activity against HSV1 2931 infected in African green monkey Vero cells assessed as inhibition of virus replication at 0.1 ug/ml after 24 hrs relative to control; assay type: functional; conditions: Human alphaherpesvirus 1, 2931, Vero
In short: (§1)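 Vero monolayers infected with HSV-1 strain 2931 at about 1 PFU/cell, adsorbed 2 h, then overlaid with maintenance medium containing drug. Supernatants harvested 24 h later and titered on Vero monolayers.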

Human alphaherpesvirus 1 [2] = experiment: Antiviral activity against HSV1 2931 infected in African green monkey Vero cells assessed as inhibition of virus replication at 1 ug/ml after 24 hrs relative to control; assay type: functional; conditions: Human alphaherpesvirus 1, 2931, Vero; in short: as §1
Human alphaherpesvirus 1 [3] = experiment: Antiviral activity against HSV1 2931 infected in African green monkey Vero cells assessed as inhibition of virus replication at 10 ug/ml after 24 hrs relative to control; assay type: functional; conditions: Human alphaherpesvirus 1, 2931, Vero; in short: as §1
[4] = Cytotoxicity against mouse P815 cells assessed as growth inhibition after 96 hrs; assay type: cell-based; conditions: read-out: ID50
In short: (§2)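 Mouse leukemic lines grown in McCoy's medium with 15% fetal calf serum, starting at 40 000–60 000 cells/mL. Nucleoside added from a 50-fold concentrate; triplicate loosely capped tubes held at 37 °C in 5% CO2 for 96 h, controls reaching ~10^6 cells/mL. Cells counted electronically; percent growth inhibition calculated and the concentration for 50% inhibition reported.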

Human alphaherpesvirus 1 [5] = experiment: Antiviral activity against HSV1 2931 infected in African green monkey Vero cells assessed as inhibition of virus replication at 0.01 ug/ml after 24 hrs relative to control; assay type: functional; conditions: Human alphaherpesvirus 1, 2931, Vero; in short: as §1
Human alphaherpesvirus 1 [6] = experiment: Antiviral activity against HSV1 2931 infected in African green monkey Vero cells assessed as inhibition of virus replication at 100 ug/ml after 24 hrs relative to control; assay type: functional; conditions: Human alphaherpesvirus 1, 2931, Vero; in short: as §1
[7] = Cytotoxicity against mouse L5178Y cells assessed as growth inhibition after 96 hrs; assay type: cell-based; conditions: read-out: ID50; in short: as §2
Human alphaherpesvirus 1 [8] = experiment: Potency index, ratio of compound activity to vidarabine activity against HSV1 2931; assay type: functional

| Structure (SMILES) | inhibition at 0.1 µg/mL (Human alphaherpesvirus 1 [1]) [%] | inhibition at 1 µg/mL (Human alphaherpesvirus 1 [2]) [%] | inhibition at 10 µg/mL (Human alphaherpesvirus 1 [3]) [%] | GI50 at 96 h [4] [µg/mL] | inhibition at 0.01 µg/mL (Human alphaherpesvirus 1 [5]) [%] | inhibition at 100 µg/mL (Human alphaherpesvirus 1 [6]) [%] | GI50 at 96 h [7] [µg/mL] | Ratio (Human alphaherpesvirus 1 [8]) |
| --- | --- | --- | --- | --- | --- | --- | --- | --- |
| Cc1cn([C@@H]2O[C@H](CO)[C@@H](O)[C@@H]2O)c(=O)[nH]c1=O | < 90 | > 90 | 100 | 13 (≈ 50.3 µM) | < 90 | 100 | > 100 |  |
| Nc1nc(=O)n([C@@H]2O[C@H](CO)[C@@H](O)[C@@H]2F)cc1Br | > 90 | > 99 | 100 | > 10 | < 90 |  | 10 (≈ 30.9 µM) |  |
| Nc1ccn([C@@H]2O[C@H](CO)[C@@H](O)[C@@H]2F)c(=O)n1 | > 90 | > 90 | > 99.9 | 0.05 (≈ 0.204 µM) | < 90 | > 100 | 0.05 (≈ 0.204 µM) |  |
| Nc1nc(=O)n([C@@H]2O[C@H](CO)[C@@H](O)[C@@H]2F)cc1F | > 90 | > 99 | > 99.9 | 0.4 (≈ 1.52 µM) | < 90 |  | 0.5 (≈ 1.9 µM) |  |
| Nc1nc(=O)n([C@@H]2O[C@H](CO)[C@@H](O)[C@@H]2F)cc1Cl | < 90 | < 90 | > 99.9 | 1 (≈ 3.58 µM) | < 90 |  | 1.4 (≈ 5.01 µM) |  |
| Cl.Nc1nc(=O)n([C@@H]2O[C@H](CO)[C@@H](O)[C@@H]2F)cc1I | > 99 | > 100 | 100 | 14 | > 90 | 100 | 48 | 1000 |
| O=c1ccn([C@@H]2O[C@H](CO)[C@@H](O)[C@@H]2F)c(=O)[nH]1 | < 90 | > 99 | > 99 | > 10 | < 90 |  | > 10 |  |
| O=c1[nH]c(=O)n([C@@H]2O[C@H](CO)[C@@H](O)[C@@H]2F)cc1F | > 99 | > 100 | 100 | 0.7 (≈ 2.65 µM) | < 90 |  | 1 (≈ 3.79 µM) |  |
| O=c1[nH]c(=O)n([C@@H]2O[C@H](CO)[C@@H](O)[C@@H]2F)cc1Cl | < 90 | < 90 | > 100 | 3.4 (≈ 12.1 µM) | < 90 |  | 1.4 (≈ 4.99 µM) |  |
| O=c1[nH]c(=O)n([C@@H]2O[C@H](CO)[C@@H](O)[C@@H]2F)cc1Br | < 90 | > 99 | > 100 | 1.6 (≈ 4.92 µM) | < 90 |  | 0.9 (≈ 2.77 µM) |  |
| Nc1nc(=O)n([C@@H]2O[C@H](CO)[C@@H](O)[C@@H]2O)cc1I | < 90 | > 90 | > 100 | 0.08 (≈ 0.217 µM) | < 90 |  | 0.2 (≈ 0.542 µM) |  |
| O=c1[nH]c(=O)n([C@@H]2O[C@H](CO)[C@@H](O)[C@@H]2O)cc1I | < 90 | < 90 | > 90 | 16 (≈ 43.2 µM) | < 90 | > 100 | 30 (≈ 81.1 µM) |  |
| Cc1cn([C@@H]2O[C@H](CO)[C@@H](O)[C@@H]2F)c(=O)[nH]c1=O [5-METHYL-2'-FLUOROARAURACIL] | > 90 | > 99.9 | 100 | 1.9 (≈ 7.3 µM) | < 90 |  | 1.6 (≈ 6.15 µM) |  |
| Nc1ccn([C@@H]2O[C@H](CO)[C@@H](O)[C@@H]2O)c(=O)n1 [CYTARABINE] | < 90 | > 90 | > 100 | 0.02 (≈ 0.0822 µM) | < 90 | > 100 | 0.02 (≈ 0.0822 µM) |  |
| O=c1[nH]c(=O)n([C@@H]2O[C@H](CO)[C@@H](O)[C@@H]2F)cc1I [FIALURIDINE] | > 90 | > 99.9 | > 100 | 0.8 (≈ 2.15 µM) | < 90 |  | 0.9 (≈ 2.42 µM) |  |
| Nc1nc(=O)n([C@H]2C[C@H](O)[C@@H](CO)O2)cc1I [IBACITABINE] | < 90 | > 90 | > 99.9 | > 100 | < 90 |  | > 100 |  |
| O=c1[nH]c(=O)n([C@H]2C[C@H](O)[C@@H](CO)O2)cc1I [IDOXURIDINE] | < 90 | < 90 | > 90 | 0.9 (≈ 2.54 µM) | < 90 | 100 | 4.2 (≈ 11.9 µM) |  |
